# Data as given in ChEMBL document CHEMBL4393713, “Synthesis and biological evaluation of novel xanthine derivatives as potential apoptotic antitumor agents” (Eur J Med Chem, 2019).
# System: HT-29
# Assay: Antiproliferative activity against human HT-29 cells assessed as inhibition of cell proliferation measured after 48 hrs by MTT assay
# Assay type: functional, cell-based
# Conditions: HT-29, 48 h
# Outline: (§1)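 Cells tested by MTT: pancreatic Panc-1, breast MCF-7, colon HT-29 and A-549. Doxorubicin run alongside as the reference compound.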
row,Compound,IC50
1,COc1cccc2c1C(=O)c1c(O)c3c(c(O)c1C2=O)C[C@@](O)(C(=O)CO)C[C@@H]3O[C@H]1C[C@H](N)[C@H](O)[C@H](C)O1 [DOXORUBICIN],1.01 µM
2,Cn1c(=O)c2[nH]c(SCC(=O)c3ccccc3)nc2n(C)c1=O,5.9 µM
3,Cn1c(=O)c2[nH]c(SC/C(=N/O)c3ccccc3)nc2n(C)c1=O,6.7 µM
4,Cn1c(=O)c2[nH]c(SCC(=O)c3ccc(Cl)cc3)nc2n(C)c1=O,9.9 µM
5,Cn1c(=O)[nH]c2nc(SC/C(=N/O)c3ccccc3)[nH]c2c1=O,2.1 µM
6,Cn1c(=O)[nH]c2nc(SCC(=O)c3ccc(Cl)cc3)[nH]c2c1=O,7.2 µM
7,COc1ccc(C(=O)CSc2nc3c([nH]2)c(=O)n(C)c(=O)n3C)cc1,8.1 µM

# The next lines start with the values.
row,IC50,Compound
1,1.7 µM,COc1ccc(/C(CSc2nc3[nH]c(=O)n(C)c(=O)c3[nH]2)=N\O)cc1
2,2 µM,Cn1c(=O)[nH]c2nc(SC/C(=N/O)c3ccc(Br)cc3)[nH]c2c1=O
3,1.7 µM,COc1ccc(/C(CSc2nc3c([nH]2)c(=O)n(C)c(=O)n3C)=N\O)cc1
4,1.2 µM,Cn1c(=O)c2[nH]c(SC/C(=N/O)c3ccc(Cl)cc3)nc2n(C)c1=O

# System: PANC-1
# Assay: Induction of apoptosis in human PANC1 cells assessed as increase in caspase 8 level measured after 24 to 48 hrs relative to control
# Assay type: functional
# Conditions: not given
# Outline: (§2)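 Caspase-8, caspase-9 and cytochrome c levels in treated Panc-1 cells expressed as fold change relative to untreated control cells.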
row,Compound,fold change (FC)
1,COc1ccc(/C(CSc2nc3[nH]c(=O)n(C)c(=O)c3[nH]2)=N\O)cc1,2.58

# System: PANC-1
# Assay: Antiproliferative activity against human PANC1 cells assessed as inhibition of cell proliferation measured after 48 hrs by MTT assay
# Assay type: functional, cell-based
# Conditions: PANC-1, 48 h
# Outline: as §1
row,Compound,IC50
1,COc1cccc2c1C(=O)c1c(O)c3c(c(O)c1C2=O)C[C@@](O)(C(=O)CO)C[C@@H]3O[C@H]1C[C@H](N)[C@H](O)[C@H](C)O1 [DOXORUBICIN],1.41 µM
2,Cn1c(=O)c2[nH]c(SCC(=O)c3ccccc3)nc2n(C)c1=O,4.9 µM
3,Cn1c(=O)c2[nH]c(SC/C(=N/O)c3ccccc3)nc2n(C)c1=O,5.5 µM
4,Cn1c(=O)c2[nH]c(SCC(=O)c3ccc(Cl)cc3)nc2n(C)c1=O,7.2 µM
5,Cn1c(=O)[nH]c2nc(SC/C(=N/O)c3ccccc3)[nH]c2c1=O,3.6 µM
6,Cn1c(=O)[nH]c2nc(SCC(=O)c3ccc(Cl)cc3)[nH]c2c1=O,6.1 µM
7,COc1ccc(C(=O)CSc2nc3c([nH]2)c(=O)n(C)c(=O)n3C)cc1,6.4 µM

# Further lines, results first:
row,IC50,Compound
1,1.91 µM,COc1ccc(/C(CSc2nc3[nH]c(=O)n(C)c(=O)c3[nH]2)=N\O)cc1
2,2.1 µM,Cn1c(=O)[nH]c2nc(SC/C(=N/O)c3ccc(Br)cc3)[nH]c2c1=O
3,0.91 µM,COc1ccc(/C(CSc2nc3c([nH]2)c(=O)n(C)c(=O)n3C)=N\O)cc1
4,1.3 µM,Cn1c(=O)c2[nH]c(SC/C(=N/O)c3ccc(Cl)cc3)nc2n(C)c1=O

# Target: Epidermal growth factor receptor (Homo sapiens, UniProt P00533)
# Sequence (P00533 whole entry): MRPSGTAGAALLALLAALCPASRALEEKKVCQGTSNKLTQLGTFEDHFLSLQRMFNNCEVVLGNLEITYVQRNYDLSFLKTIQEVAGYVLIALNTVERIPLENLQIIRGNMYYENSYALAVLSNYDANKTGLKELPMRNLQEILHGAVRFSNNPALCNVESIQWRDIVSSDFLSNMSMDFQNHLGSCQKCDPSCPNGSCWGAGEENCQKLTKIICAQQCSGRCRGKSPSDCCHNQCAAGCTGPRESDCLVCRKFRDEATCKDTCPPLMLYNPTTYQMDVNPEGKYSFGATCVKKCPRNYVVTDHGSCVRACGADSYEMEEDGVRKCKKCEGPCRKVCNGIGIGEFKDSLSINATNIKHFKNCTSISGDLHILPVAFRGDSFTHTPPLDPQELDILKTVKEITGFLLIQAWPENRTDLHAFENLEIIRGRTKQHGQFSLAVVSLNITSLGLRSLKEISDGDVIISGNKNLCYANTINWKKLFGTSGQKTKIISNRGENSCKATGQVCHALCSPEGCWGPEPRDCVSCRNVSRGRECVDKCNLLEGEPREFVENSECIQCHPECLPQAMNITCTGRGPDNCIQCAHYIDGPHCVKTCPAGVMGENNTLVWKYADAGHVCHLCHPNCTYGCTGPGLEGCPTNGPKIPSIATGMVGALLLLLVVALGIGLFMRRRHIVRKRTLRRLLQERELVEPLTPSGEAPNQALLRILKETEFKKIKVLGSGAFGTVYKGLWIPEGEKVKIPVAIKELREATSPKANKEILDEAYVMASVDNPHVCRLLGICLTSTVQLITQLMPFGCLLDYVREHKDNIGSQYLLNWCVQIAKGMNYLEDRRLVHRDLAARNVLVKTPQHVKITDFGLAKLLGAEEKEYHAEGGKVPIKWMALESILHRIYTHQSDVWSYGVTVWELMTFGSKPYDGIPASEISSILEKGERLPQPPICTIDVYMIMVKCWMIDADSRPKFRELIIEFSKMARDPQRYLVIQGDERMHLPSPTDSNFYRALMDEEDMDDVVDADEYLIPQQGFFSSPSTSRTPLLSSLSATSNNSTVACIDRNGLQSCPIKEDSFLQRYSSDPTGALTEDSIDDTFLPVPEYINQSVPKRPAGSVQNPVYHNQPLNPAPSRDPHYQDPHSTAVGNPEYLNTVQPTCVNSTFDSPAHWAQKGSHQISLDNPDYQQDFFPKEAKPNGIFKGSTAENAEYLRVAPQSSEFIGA
# Assay: Inhibition of human EGFR measured after 3 hrs by ELISA
# Conditions: not given
row,IC50,Compound
1,0.71 µM,COc1ccc(/C(CSc2nc3[nH]c(=O)n(C)c(=O)c3[nH]2)=N\O)cc1
2,2.88 µM,Cn1c(=O)[nH]c2nc(SC/C(=N/O)c3ccc(Br)cc3)[nH]c2c1=O
3,0.4 µM,Cn1c(=O)c2[nH]c(SC/C(=N/O)c3ccc(Cl)cc3)nc2n(C)c1=O

# System: A549
# Assay: Antiproliferative activity against human A549 cells assessed as inhibition of cell proliferation measured after 48 hrs by MTT assay
# Assay type: functional, cell-based
# Conditions: A549, 48 h
# Outline: as §1
row,Compound,IC50
1,COc1cccc2c1C(=O)c1c(O)c3c(c(O)c1C2=O)C[C@@](O)(C(=O)CO)C[C@@H]3O[C@H]1C[C@H](N)[C@H](O)[C@H](C)O1 [DOXORUBICIN],1.21 µM
2,Cn1c(=O)c2[nH]c(SCC(=O)c3ccccc3)nc2n(C)c1=O,6.7 µM
3,Cn1c(=O)c2[nH]c(SC/C(=N/O)c3ccccc3)nc2n(C)c1=O,6.1 µM
4,Cn1c(=O)c2[nH]c(SCC(=O)c3ccc(Cl)cc3)nc2n(C)c1=O,8.4 µM
5,Cn1c(=O)[nH]c2nc(SC/C(=N/O)c3ccccc3)[nH]c2c1=O,5.6 µM
6,Cn1c(=O)[nH]c2nc(SCC(=O)c3ccc(Cl)cc3)[nH]c2c1=O,8.1 µM
7,COc1ccc(C(=O)CSc2nc3c([nH]2)c(=O)n(C)c(=O)n3C)cc1,7.9 µM

# Further lines, results first:
row,IC50,Compound
1,1.5 µM,COc1ccc(/C(CSc2nc3[nH]c(=O)n(C)c(=O)c3[nH]2)=N\O)cc1
2,2.1 µM,Cn1c(=O)[nH]c2nc(SC/C(=N/O)c3ccc(Br)cc3)[nH]c2c1=O
3,1.5 µM,COc1ccc(/C(CSc2nc3c([nH]2)c(=O)n(C)c(=O)n3C)=N\O)cc1
4,1.5 µM,Cn1c(=O)c2[nH]c(SC/C(=N/O)c3ccc(Cl)cc3)nc2n(C)c1=O

# System: PANC-1
# Assay: Induction of apoptosis in human PANC1 cells assessed as increase in BAX level by Sybr-green dye based RT-PCR analysis relative to control
# Assay type: functional
# Conditions: not given
row,Compound,fold change (FC)
1,COc1ccc(/C(CSc2nc3[nH]c(=O)n(C)c(=O)c3[nH]2)=N\O)cc1,8.9

# System: PANC-1
# Assay: Induction of apoptosis in human PANC1 cells assessed as increase in caspase 3 level measured after 24 to 48 hrs relative to control
# Assay type: functional
# Conditions: not given
# Outline: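 Active caspase-3 protein in treated Panc-1 cells quantified as pg/mL. Reported as fold increase over untreated control cells, with doxorubicin as the reference drug.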
row,Compound,fold change (FC)
1,COc1ccc(/C(CSc2nc3[nH]c(=O)n(C)c(=O)c3[nH]2)=N\O)cc1,7.65
2,Cn1c(=O)[nH]c2nc(SC/C(=N/O)c3ccc(Br)cc3)[nH]c2c1=O,4.99
3,Cn1c(=O)c2[nH]c(SC/C(=N/O)c3ccc(Cl)cc3)nc2n(C)c1=O,4.11

# System: PANC-1
# Assay: Induction of apoptosis in human PANC1 cells assessed as increase in caspase 9 level measured after 24 to 48 hrs relative to control
# Assay type: functional
# Conditions: not given
# Outline: as §2
row,Compound,fold change (FC)
1,COc1ccc(/C(CSc2nc3[nH]c(=O)n(C)c(=O)c3[nH]2)=N\O)cc1,14.49

# System: MCF7
# Assay: Antiproliferative activity against human MCF7 cells assessed as inhibition of cell proliferation measured after 48 hrs by MTT assay
# Assay type: functional, cell-based
# Conditions: MCF7, 48 h
# Outline: as §1
row,Compound,IC50
1,Cn1c(=O)c2[nH]c(SCC(=O)c3ccccc3)nc2n(C)c1=O,5.1 µM
2,Cn1c(=O)c2[nH]c(SC/C(=N/O)c3ccccc3)nc2n(C)c1=O,5.9 µM
3,Cn1c(=O)c2[nH]c(SCC(=O)c3ccc(Cl)cc3)nc2n(C)c1=O,8.4 µM
4,Cn1c(=O)[nH]c2nc(SC/C(=N/O)c3ccccc3)[nH]c2c1=O,4.3 µM
5,Cn1c(=O)[nH]c2nc(SCC(=O)c3ccc(Cl)cc3)[nH]c2c1=O,6.3 µM
6,COc1ccc(C(=O)CSc2nc3c([nH]2)c(=O)n(C)c(=O)n3C)cc1,7.6 µM

# The next lines start with the values.
row,IC50,Compound
1,1.8 µM,COc1ccc(/C(CSc2nc3[nH]c(=O)n(C)c(=O)c3[nH]2)=N\O)cc1
2,1.7 µM,Cn1c(=O)[nH]c2nc(SC/C(=N/O)c3ccc(Br)cc3)[nH]c2c1=O
3,0.8 µM,COc1ccc(/C(CSc2nc3c([nH]2)c(=O)n(C)c(=O)n3C)=N\O)cc1
4,1 µM,Cn1c(=O)c2[nH]c(SC/C(=N/O)c3ccc(Cl)cc3)nc2n(C)c1=O

# System: PANC-1
# Assay: Cell cycle arrest in human PANC1 cells assessed as accumulation at pre G1 phase measured after 24 hrs by annexin v propidium iodide staining based flow cytometric analysis (reference value: 1.79%)
# Assay type: functional
# Conditions: not given
row,Compound,Activity
1,COc1cccc2c1C(=O)c1c(O)c3c(c(O)c1C2=O)C[C@@](O)(C(=O)CO)C[C@@H]3O[C@H]1C[C@H](N)[C@H](O)[C@H](C)O1 [DOXORUBICIN],22.17%

# System: PANC-1
# Assay: Induction of apoptosis in human PANC1 cells assessed as downregulation of Bcl-2 expression level by Sybr-green dye based RT-PCR analysis relative to control
# Assay type: functional
# Conditions: not given
row,Compound,fold change (FC)
1,COc1ccc(/C(CSc2nc3[nH]c(=O)n(C)c(=O)c3[nH]2)=N\O)cc1,0.3378

# System: PANC-1
# Assay: Induction of apoptosis in human PANC1 cells assessed as increase in cytochrome C level using TMB substrate measured after 24 hrs relative to control
# Assay type: functional
# Conditions: not given
# Outline: as §2
row,Compound,fold change (FC)
1,COc1ccc(/C(CSc2nc3[nH]c(=O)n(C)c(=O)c3[nH]2)=N\O)cc1,11.43

# System: not listed separately
# Assay: Cytotoxicity against human MCF10A cells assessed as cell viability at 50 uM measured after 4 days by MTT assay relative to control
# Assay type: cell-based, MCF-10A
# Conditions: read-out: Activity
row,Compound,"viability at 96 h, 50 µM"
1,COc1ccc(/C(CSc2nc3[nH]c(=O)n(C)c(=O)c3[nH]2)=N\O)cc1,> 90%
2,Cn1c(=O)[nH]c2nc(SC/C(=N/O)c3ccc(Br)cc3)[nH]c2c1=O,> 90%
3,Cn1c(=O)c2[nH]c(SCC(=O)c3ccccc3)nc2n(C)c1=O,> 90%
4,Cn1c(=O)c2[nH]c(SC/C(=N/O)c3ccccc3)nc2n(C)c1=O,> 90%
5,COc1ccc(/C(CSc2nc3c([nH]2)c(=O)n(C)c(=O)n3C)=N\O)cc1,> 90%
6,Cn1c(=O)c2[nH]c(SCC(=O)c3ccc(Cl)cc3)nc2n(C)c1=O,> 90%
7,Cn1c(=O)[nH]c2nc(SC/C(=N/O)c3ccccc3)[nH]c2c1=O,> 90%
8,Cn1c(=O)[nH]c2nc(SCC(=O)c3ccc(Cl)cc3)[nH]c2c1=O,> 90%
9,Cn1c(=O)c2[nH]c(SC/C(=N/O)c3ccc(Cl)cc3)nc2n(C)c1=O,> 90%
10,COc1ccc(C(=O)CSc2nc3c([nH]2)c(=O)n(C)c(=O)n3C)cc1,> 90%
